# Measurements pooled from the literature.
# Each line is one published result; the experiments were not run side by side.
# Target: Protein-tyrosine kinase 2-beta (PTK2B, Homo sapiens, UniProt Q14289)
Compound,observed,action,technique,tested at,quantity,result
CCN(CC)c1ccc(C2=NNC(=O)CC2C)cc1[N+](=O)[O-] (stereo not shown),enzyme activity,inhibitor,,10 µM,remaining activity,97%
Cc1noc([C@H]2C[C@@H](c3ccc(C(F)(F)F)cc3)CN(C(=O)N3CCS(=O)(=O)C3)C2)n1,cell-free assay,,competition with immobilised ligand,1 µM,remaining binding,100%
COc1cc2nccc(Oc3ccc(NC(=O)c4c5n(n(-c6ccc(F)cc6)c4=O)CCCC5)cc3)c2cc1OC,enzyme activity,inhibitor,,0.1 µM,inhibition,0%
C[C@H](c1ccc(F)cc1)N(Cc1cccc(C(=O)O)c1)C(=O)c1cnc2ccccc2c1,cell-free assay,,competition with immobilised ligand,1 µM,remaining binding,100%
CCN(CC)CCNC(=O)c1c(C)[nH]c(/C=C2\C(=O)Nc3ccc(F)cc32)c1C,enzyme activity,inhibitor,,0.3 µM,inhibition,59%
CC(C)(C)c1nc(-c2cccc(NS(=O)(=O)c3c(F)cccc3F)c2F)c(-c2ccnc(N)n2)s1,enzyme activity,inhibitor,radiometric,1 µM,remaining activity,109%
CN(c1ccnc(CNc2nc(Nc3ccc4c(c3)CC(=O)N4)ncc2C(F)(F)F)n1)S(C)(=O)=O,cell-free assay,,competition with immobilised ligand,1 µM,remaining binding,59%
Cc1ccc(C(=O)NCc2ccsc2)cc1C#Cc1cn(C(C)C)c2ncnc(N)c12,enzyme activity,inhibitor,,1 µM,activity vs control,57%
Cc1nc(Cc2cccc(C(F)(F)F)c2)sc1-c1ccc(C(N)=O)nc1,cell-free assay,,competition with immobilised ligand,1 µM,remaining binding,100%
N#CCCc1ccc2c(c1)-c1[nH]c3ccc([N+](=O)[O-])cc3c1CC(=O)N2,cell-free assay,,,0.5 µM,remaining signal,62.9%
CCN(CC)CCNC(=O)c1c(C)[nH]c(/C=C2\C(=O)Nc3ccc(F)cc32)c1C,enzyme activity,inhibitor,,0.1 µM,remaining activity,86%
Cc1ccc(Nc2nccc(N(C)c3ccc4c(C)n(C)nc4c3)n2)cc1S(N)(=O)=O,enzyme activity,inhibitor,,10 µM,inhibition,81%
CCCS(=O)(=O)Nc1ccc(F)c(C(=O)c2c[nH]c3ncc(-c4ccc(Cl)cc4)cc23)c1F,enzyme activity,inhibitor,,1 µM,inhibition,< 10%
Cc1sc(C(=O)NC2COC2)cc1-n1cc(NC(=O)Nc2c(F)cccc2Cl)cn1,enzyme activity,inhibitor,,10 µM,remaining activity,104%
COc1cc2c(Nc3ccc(Br)cc3F)ncnc2cc1OCC1CCN(C)CC1,cell-free assay,,,0.5 µM,remaining signal,99.5%
Cc1c(NC(=O)c2cc(C(N)=O)nc3cc(F)ccc23)c(C(F)(F)F)nn1Cc1ccc(C(C)(C)C)cc1,cell-free assay,,competition with immobilised ligand,1 µM,remaining binding,92%
O=C1NC(=O)c2cc(Nc3ccc(F)cc3)c(Nc3ccc(F)cc3)cc21,cell-free assay,,,0.5 µM,remaining signal,111%
FC(F)(F)c1ccc2c(c1)nc(-c1cccnc1)n2C1CC1,cell-free assay,,competition with immobilised ligand,1 µM,remaining binding,100%
CCCOc1ccc(OC)c(F)c1C(=O)c1ccc(C(=O)N[C@@H]2CNC[C@H]2NC(=O)c2ccc3[nH]ncc3c2)cc1,enzyme activity,inhibitor,,10 µM,remaining activity,77%
